Source: ChEMBL document CHEMBL2176930, “Structure-based design of novel inhibitors of the MDM2-p53 interaction” (J Med Chem, 2012)
Activity calls are given as the source filed them. The rule behind the calls is not given here.

Tests used:
Mus musculus [1] = test: Activity at p53 in human SJSA1 cells xenografted mouse assessed as induction of p21 mRNA expression at 150 mg/kg, qd for 4 days by RT-PCR analysis; format: functional, organism-based; set-up: dose 150 mg/kg; conditions: SJSA-1
How it was run: (§1)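 Female athymic nude mice carrying subcutaneous SJSA-1 tumours (5 × 10^6 cells implanted; dosing at ∼175 mm3). Oral dosing q.d. for 4 days. Tumours were snap-frozen and p21 mRNA measured by quantitative RT-PCR. Reported as mean fold induction over vehicle tumours, with SEM.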

Mus musculus [2] = test: Activity at p53 in human SJSA1 cells xenografted po dosed mouse assessed as induction of p21 mRNA expression administered qd for 4 days by RT-PCR analysis relative to control; format: functional, organism-based; conditions: SJSA-1; how it was run: as §1
[3] = Volume of distribution in cynomolgus monkey; format: ADME, organism-based, Macaca fascicularis; conditions: in vivo
SJSA-1 [4] = test: Antitumor activity against human SJSA1 cells xenografted in po dosed mouse assessed as tumor growth inhibition administered bid measured twice per weak; format: functional, organism-based
How it was run: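 Female athymic nude mice implanted subcutaneously with 5 × 10^6 SJSA-1 cells. Vehicle or compound at 25, 50, 75 or 100 mg/kg b.i.d. by oral gavage, starting on day 10 at ∼200 mm3 tumours (n = 10/group). Tumour size and body weight measured twice weekly; mean tumour volume ± SEM.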

[5] = Volume of distribution at steady state in mouse; format: ADME, organism-based; conditions: in vivo, read-out: Vdss
[6] = Volume of distribution at steady state in rat; format: ADME, organism-based; conditions: in vivo, read-out: Vdss
SJSA-1 [7] = test: Antitumor activity against human SJSA1 cells xenografted in athymic nude mouse assessed as tumor growth regression at 150 mg/kg, po qd for 14 days; format: functional, organism-based; set-up: dose 150 mg/kg
SJSA-1 [8] = test: animal or person; conditions: Mus musculus, SJSA-1, po, 336 h
[9] = biological target: T1, Tumour suppressor p53/oncoprotein Mdm2 (Homo sapiens, UniProt Q00987); format: protein assay
SJSA-1 [10] = test: cells; conditions: Homo sapiens, SJSA-1, 72 h
[11] = biological target: T1, Tumour suppressor p53/oncoprotein Mdm2; format: protein assay; remark: listed apart in the source
PXR (NR1I2) = biological target: T2, PXR (NR1I2) (Homo sapiens, UniProt O75469); test: Activation of human PXR at 2 uM relative to control; conditions: read-out: Activity
T2 sequence (O75469 whole entry): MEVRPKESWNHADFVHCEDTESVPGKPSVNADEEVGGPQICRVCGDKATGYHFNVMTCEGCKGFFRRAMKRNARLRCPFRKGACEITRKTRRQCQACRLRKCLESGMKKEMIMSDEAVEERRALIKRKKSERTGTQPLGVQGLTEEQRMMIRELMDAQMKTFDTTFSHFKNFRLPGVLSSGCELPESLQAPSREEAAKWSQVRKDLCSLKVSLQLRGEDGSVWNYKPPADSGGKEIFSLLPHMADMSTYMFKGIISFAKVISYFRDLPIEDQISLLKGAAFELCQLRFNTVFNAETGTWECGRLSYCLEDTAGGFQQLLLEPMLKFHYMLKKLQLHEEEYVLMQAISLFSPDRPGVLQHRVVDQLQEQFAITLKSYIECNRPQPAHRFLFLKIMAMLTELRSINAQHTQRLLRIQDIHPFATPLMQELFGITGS

CYP3A4 [12] = biological target: T3, CYP3A4 (Homo sapiens, UniProt P08684); test: Time dependent inhibition of human CYP3A4 assessed as residual activity at 10 uM after 15 mins relative to control; format: ADME; conditions: read-out: Activity
CYP3A4 [13] = biological target: T3, CYP3A4; test: Inhibition of human CYP3A4 at 3 uM; format: ADME
[14] = Intrinsic clearance in human hepatocytes assessed per million cells; format: ADME, cell-based, Hepatocyte; conditions: read-out: CLH
SJSA-1 [15] = test: animal or person; conditions: Mus musculus, SJSA-1, po, 336 h, read-out: TGI
[16] = Plasma clearance in rat; format: ADME, organism-based
HCT-116 = test: Induction of p21 mRNA expression in p53 deficient human HCT116 cells after 7 hrs by RT-PCR analysis; format: functional, cell-based
How it was run: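 HCT116 p53−/− cells exposed to compound for 7 h. Total RNA extracted and p21 mRNA quantified by quantitative RT-PCR.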

[17] = Plasma clearance in mouse; format: ADME, organism-based
Mus musculus [18] = test: Activity at p53 in human SJSA1 cells xenografted po dosed mouse assessed as induction of p21 mRNA expression administered once measured after 6 hrs by RT-PCR analysis; conditions: SJSA-1
SJSA-1 [19] = test: Antitumor activity against human SJSA1 cells xenografted in po dosed athymic nude mouse assessed as tumor growth inhibition administered qd after 14 days
[20] = Oral bioavailability in rat; format: ADME, organism-based; conditions: in vivo
[21] = Oral bioavailability in mouse; format: ADME, organism-based; conditions: in vivo

T1 sequence (P04637 whole entry): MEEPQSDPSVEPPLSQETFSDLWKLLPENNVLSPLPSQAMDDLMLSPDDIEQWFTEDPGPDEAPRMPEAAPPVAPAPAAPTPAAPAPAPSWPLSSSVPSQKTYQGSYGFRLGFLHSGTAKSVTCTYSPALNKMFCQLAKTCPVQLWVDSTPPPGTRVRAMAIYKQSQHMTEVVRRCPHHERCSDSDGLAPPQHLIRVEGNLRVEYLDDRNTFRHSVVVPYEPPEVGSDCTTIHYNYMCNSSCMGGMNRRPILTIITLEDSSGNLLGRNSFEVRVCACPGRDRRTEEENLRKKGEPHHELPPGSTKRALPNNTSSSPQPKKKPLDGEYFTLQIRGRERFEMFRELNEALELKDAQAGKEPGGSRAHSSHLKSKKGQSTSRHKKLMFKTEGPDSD
T1 sequence (Q00987 whole entry): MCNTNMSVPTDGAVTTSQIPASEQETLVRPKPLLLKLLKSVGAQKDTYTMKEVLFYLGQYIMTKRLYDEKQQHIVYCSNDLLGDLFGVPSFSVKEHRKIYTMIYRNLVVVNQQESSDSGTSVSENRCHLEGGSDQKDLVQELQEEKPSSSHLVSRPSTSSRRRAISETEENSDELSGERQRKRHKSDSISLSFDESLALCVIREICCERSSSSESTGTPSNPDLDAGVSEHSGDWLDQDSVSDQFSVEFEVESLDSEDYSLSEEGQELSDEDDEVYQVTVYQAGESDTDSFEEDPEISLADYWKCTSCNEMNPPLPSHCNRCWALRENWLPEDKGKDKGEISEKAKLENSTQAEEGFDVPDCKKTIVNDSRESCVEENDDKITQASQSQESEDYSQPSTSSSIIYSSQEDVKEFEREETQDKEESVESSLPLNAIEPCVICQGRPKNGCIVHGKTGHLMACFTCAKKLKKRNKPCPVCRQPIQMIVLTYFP
T3 sequence (P08684 whole entry): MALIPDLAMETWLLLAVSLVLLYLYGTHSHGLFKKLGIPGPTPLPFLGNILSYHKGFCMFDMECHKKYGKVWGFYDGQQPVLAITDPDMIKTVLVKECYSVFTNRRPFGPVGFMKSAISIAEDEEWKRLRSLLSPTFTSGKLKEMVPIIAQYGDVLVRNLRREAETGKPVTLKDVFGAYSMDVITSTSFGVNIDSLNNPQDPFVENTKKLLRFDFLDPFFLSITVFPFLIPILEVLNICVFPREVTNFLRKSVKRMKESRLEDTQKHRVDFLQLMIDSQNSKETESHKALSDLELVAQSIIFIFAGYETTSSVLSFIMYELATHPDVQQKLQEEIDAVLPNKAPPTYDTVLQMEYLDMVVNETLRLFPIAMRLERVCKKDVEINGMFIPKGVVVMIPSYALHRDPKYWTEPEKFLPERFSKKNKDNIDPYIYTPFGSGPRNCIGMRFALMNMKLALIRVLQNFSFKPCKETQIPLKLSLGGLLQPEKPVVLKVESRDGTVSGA

For `CC[C@@H]([C@H](C)O)N1C(=O)[C@@](C)(CC(=O)O)C[C@H](c2cccc(Cl)c2)[C@H]1c1ccc(Cl)cc1`, the Activity (Mus musculus [1]) was “Dose-dependent effect”, the Activity (Mus musculus [2]) was “Dose-dependent effect” and the Vd [3] was 6.2 L/kg. For the same molecule, the Activity (SJSA-1 [4]) was “Dose-dependent effect”, the Vd [5] was 5.2 L/kg and the Vd [6] was 12 L/kg. For the same molecule, the Activity (SJSA-1 [7]) was “Active” and the ED50 (SJSA-1 [8]) was 78 mg/kg.
In the case of `CC[C@@H](C(=O)OC(C)(C)C)N1C(=O)[C@@H](Cc2nnn[nH]2)C[C@H](c2cccc(Cl)c2)[C@H]1c1ccc(Cl)cc1`, the IC50 [9] is reported as 0.0203 µM, the IC50 (SJSA-1 [10]) is reported as 0.312 µM and the IC50 [11] is reported as 0.0018 µM.
Molecule `CC[C@@H](C(=O)OC(C)(C)C)N1C(=O)[C@@](C)(Cc2nnn[nH]2)C[C@H](c2cccc(Cl)c2)[C@H]1c1ccc(Cl)cc1` has an activity at 2 µM (PXR (NR1I2)) of 65%, an IC50 [9] of 0.009 µM and an IC50 (SJSA-1 [10]) of 0.17 µM. It also gave an activity at 0.25 h, 10 µM (CYP3A4 [12]) of 30%, an inhibition at 3 µM (CYP3A4 [13]) of 80% and an IC50 [11] of 0.0009 µM.
In the case of `N#CC[C@H]1C[C@H](c2cccc(Cl)c2)[C@@H](c2ccc(Cl)cc2)N(CC2CC2)C1=O`, the IC50 [9] is reported as > 30 µM and the IC50 [11] is reported as 2.34 µM.
Molecule `CCC(CC)N1C(=O)[C@@](C)(CC(=O)O)C[C@H](c2cccc(Cl)c2)[C@H]1c1ccc(Cl)cc1` has an IC50 (SJSA-1 [10]) of 0.54 µM.
With `O=C1CC[C@H](c2cccc(Cl)c2)[C@@H](c2ccc(Cl)cc2)N1Cc1ccccc1` (racemic) the IC50 [9] was > 30 µM and the IC50 [11] was 5.4 µM.
With `C=CC[C@H]1C[C@H](c2cccc(Cl)c2)[C@@H](c2ccc(Cl)cc2)N(CC2CC2)C1=O` the IC50 [9] was > 30 µM and the IC50 [11] was 6.5 µM.
For `COC(=O)CN1C(=O)CC[C@H](c2cccc(Cl)c2)[C@H]1c1ccc(Cl)cc1` (racemic), the IC50 [9] was > 30 µM and the IC50 [11] was 5.5 µM.
With `CCOC(=O)[C@@H](CC)N1C(=O)CC[C@H](c2cccc(Cl)c2)[C@H]1c1ccc(Cl)cc1` (racemic) the IC50 [9] was > 30 µM and the IC50 [11] was 3.5 µM.
For `CCOC(=O)[C@H](C)N1C(=O)CC[C@H](c2cccc(Cl)c2)[C@H]1c1ccc(Cl)cc1` (racemic), the IC50 [9] was > 30 µM and the IC50 [11] was 1.7 µM.
Work on `O=C1CC[C@H](c2cccc(Cl)c2)[C@@H](c2ccc(Cl)cc2)N1CC1CC1` (racemic) yielded an IC50 [11] of 1.5 µM.
With `CCCCN1C(=O)CC[C@H](c2cccc(Cl)c2)[C@H]1c1ccc(Cl)cc1` (racemic) the IC50 [9] was > 30 µM and the IC50 [11] was 2.7 µM.
`CCOC(=O)[C@H](CC)N1C(=O)CC[C@H](c2cccc(Cl)c2)[C@H]1c1ccc(Cl)cc1` (racemic) gave an IC50 [9] of 18.7 µM and an IC50 [11] of 0.94 µM.
In the case of `O=C1CC[C@@H](c2cccc(Cl)c2)[C@H](c2ccc(Cl)cc2)N1CC1CC1`, the IC50 [9] is reported as > 30 µM and the IC50 [11] is reported as > 30 µM.
With `CC[C@@H](C(=O)OC(C)(C)C)N1C(=O)[C@@](C)(CC(=O)O)C[C@H](c2cccc(Cl)c2)[C@H]1c1ccc(Cl)cc1` the hepatocyte CLint [14] was 26 µL/min/1e6 cells, the activity at 2 µM (PXR (NR1I2)) was 27% and the inhibition in vivo at 200 mg/kg (SJSA-1 [15]) was 91%. For the same molecule, the clearance [16] was 2.7 L/h/kg, the Activity (HCT-116) was “inactive” and the clearance [17] was 1.5 L/h/kg. For the same molecule, the Activity (Mus musculus [18]) was “Dose-dependent effect”, the activity at 0.25 h, 10 µM (CYP3A4 [12]) was 77% and the TGI (SJSA-1 [19]) was “Dose-dependent effect”. For the same molecule, the inhibition at 3 µM (CYP3A4 [13]) was 40%, the bioavailability [20] was 77% and the Vd [5] was 1.3 L/kg. The bioavailability [21] was 36%, the Vd [6] was 1.5 L/kg and the ED50 (SJSA-1 [8]) was 118 mg/kg.
For `O=C(O)CC[C@H]1C[C@H](c2cccc(Cl)c2)[C@@H](c2ccc(Cl)cc2)N(CC2CC2)C1=O`, the IC50 [9] was 6.63 µM and the IC50 [11] was 0.57 µM.
In the case of `CCC[C@@H](C(=O)OCC)N1C(=O)CC[C@H](c2cccc(Cl)c2)[C@H]1c1ccc(Cl)cc1` (racemic), the IC50 [9] is reported as > 30 µM and the IC50 [11] is reported as 1.4 µM.
With `O=C(O)CC[C@@H]1C[C@H](c2cccc(Cl)c2)[C@@H](c2ccc(Cl)cc2)N(CC2CC2)C1=O` the IC50 [9] was 6.64 µM and the IC50 [11] was 0.34 µM.
For `O=C1CC[C@H](c2cccc(Cl)c2)[C@@H](c2ccc(Cl)cc2)N1` (racemic), the IC50 [9] was > 30 µM and the IC50 [11] was 10 µM.
With `CCCN1C(=O)CC[C@H](c2cccc(Cl)c2)[C@H]1c1ccc(Cl)cc1` (racemic) the IC50 [9] was > 30 µM and the IC50 [11] was 1.9 µM.
With `O=C1CC[C@H](c2cccc(Cl)c2)[C@@H](c2ccc(Cl)cc2)N1CC1CC1` the IC50 [9] was > 30 µM and the IC50 [11] was 0.82 µM.
For `CC(C)CN1C(=O)CC[C@H](c2cccc(Cl)c2)[C@H]1c1ccc(Cl)cc1` (racemic), the IC50 [9] was > 30 µM and the IC50 [11] was 2.3 µM.
